Reference: ChEMBL document CHEMBL1914324, “Discovery of novel spirocyclic inhibitors of fatty acid amide hydrolase (FAAH). Part 2. Discovery of 7-azaspiro[3.5]nonane urea PF-04862853, an orally efficacious inhibitor of fatty acid amide hydrolase (FAAH) for pain” (Bioorg Med Chem Lett, 2011)
Active and inactive are the calls of the source. The calls are words filed in the database; no cut-off is given here.

How the values were obtained:
[1] = biological target: T1, Fatty-acid amide hydrolase 1 (Homo sapiens) (UniProt O00519); assay: Ratio of Kinact to Ki for human FAAH activity
T1 sequence (whole entry): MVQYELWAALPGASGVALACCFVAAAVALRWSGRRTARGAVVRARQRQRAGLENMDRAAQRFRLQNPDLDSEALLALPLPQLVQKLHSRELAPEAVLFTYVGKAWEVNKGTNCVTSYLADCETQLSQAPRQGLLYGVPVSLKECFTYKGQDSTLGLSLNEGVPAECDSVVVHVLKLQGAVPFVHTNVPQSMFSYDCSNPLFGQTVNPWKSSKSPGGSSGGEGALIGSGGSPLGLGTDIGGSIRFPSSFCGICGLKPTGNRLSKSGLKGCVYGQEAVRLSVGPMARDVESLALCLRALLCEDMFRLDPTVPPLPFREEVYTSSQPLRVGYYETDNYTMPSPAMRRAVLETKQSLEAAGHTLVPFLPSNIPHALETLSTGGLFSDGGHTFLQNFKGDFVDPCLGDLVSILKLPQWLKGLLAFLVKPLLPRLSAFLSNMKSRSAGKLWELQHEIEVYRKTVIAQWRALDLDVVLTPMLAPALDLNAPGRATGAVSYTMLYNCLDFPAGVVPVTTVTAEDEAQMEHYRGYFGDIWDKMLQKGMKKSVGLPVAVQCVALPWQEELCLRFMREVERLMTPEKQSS
Method in brief: (§1)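 kinact/Ki determined against human and rat FAAH. Each value is the average of at least two independent determinations.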

[2] = biological target: T2, Fatty-acid amide hydrolase 1 (Rattus norvegicus) (UniProt P97612); assay: Ratio of Kinact to Ki for rat FAAH activity; method in brief: as §1
T2 sequence (whole entry): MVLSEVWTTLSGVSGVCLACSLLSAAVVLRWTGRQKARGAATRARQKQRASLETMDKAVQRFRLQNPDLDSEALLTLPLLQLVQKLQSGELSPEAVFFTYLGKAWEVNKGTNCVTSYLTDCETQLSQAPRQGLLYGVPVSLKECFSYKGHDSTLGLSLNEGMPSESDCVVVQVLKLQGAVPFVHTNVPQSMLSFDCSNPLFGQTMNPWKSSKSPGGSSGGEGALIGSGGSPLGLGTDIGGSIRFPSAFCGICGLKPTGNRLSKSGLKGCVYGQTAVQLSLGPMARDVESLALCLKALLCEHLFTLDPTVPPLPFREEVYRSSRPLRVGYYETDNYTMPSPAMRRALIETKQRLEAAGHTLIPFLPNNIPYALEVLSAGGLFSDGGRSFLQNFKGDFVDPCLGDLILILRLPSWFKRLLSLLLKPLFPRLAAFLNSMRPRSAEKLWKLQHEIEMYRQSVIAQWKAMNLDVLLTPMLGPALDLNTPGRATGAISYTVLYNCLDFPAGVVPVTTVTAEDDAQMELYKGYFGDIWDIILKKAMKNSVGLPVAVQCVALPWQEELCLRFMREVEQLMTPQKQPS

Rattus norvegicus = assay: Inhibition of FAAH in rat CFA model at 3 mg/kg, po after 3 hrs; assay type: functional; conditions: for minimal effective dose: read-out: MED
[3] = biological target: T1, Fatty-acid amide hydrolase 1 (Homo sapiens); assay: Inhibition of FAAH in human brain membrane using rhodamine-tagged fluorophosphonate probe at 100 uM by competitive activity-based protein profiling method; assay type: cell membranes
Method in brief: (§2)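 Competitive activity-based protein profiling against >200 human serine hydrolases, FAAH included. Compound tested at 100 µM in human brain membrane and soluble liver proteomes. Residual hydrolase activity labelled with a rhodamine-tagged fluorophosphonate probe.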

[4] = biological target: T1, Fatty-acid amide hydrolase 1 (Homo sapiens); assay: Inhibition of FAAH in human liver proteomes using rhodamine-tagged fluorophosphonate probe at 100 uM by competitive activity-based protein profiling method; method in brief: as §2
[5] = biological target: Voltage-gated inwardly rectifying potassium channel KCNH2 (Homo sapiens, UniProt Q12809); assay: Displacement of dofetilide from ERG
Voltage-gated inwardly rectifying potassium channel KCNH2, sequence (Q12809 whole entry): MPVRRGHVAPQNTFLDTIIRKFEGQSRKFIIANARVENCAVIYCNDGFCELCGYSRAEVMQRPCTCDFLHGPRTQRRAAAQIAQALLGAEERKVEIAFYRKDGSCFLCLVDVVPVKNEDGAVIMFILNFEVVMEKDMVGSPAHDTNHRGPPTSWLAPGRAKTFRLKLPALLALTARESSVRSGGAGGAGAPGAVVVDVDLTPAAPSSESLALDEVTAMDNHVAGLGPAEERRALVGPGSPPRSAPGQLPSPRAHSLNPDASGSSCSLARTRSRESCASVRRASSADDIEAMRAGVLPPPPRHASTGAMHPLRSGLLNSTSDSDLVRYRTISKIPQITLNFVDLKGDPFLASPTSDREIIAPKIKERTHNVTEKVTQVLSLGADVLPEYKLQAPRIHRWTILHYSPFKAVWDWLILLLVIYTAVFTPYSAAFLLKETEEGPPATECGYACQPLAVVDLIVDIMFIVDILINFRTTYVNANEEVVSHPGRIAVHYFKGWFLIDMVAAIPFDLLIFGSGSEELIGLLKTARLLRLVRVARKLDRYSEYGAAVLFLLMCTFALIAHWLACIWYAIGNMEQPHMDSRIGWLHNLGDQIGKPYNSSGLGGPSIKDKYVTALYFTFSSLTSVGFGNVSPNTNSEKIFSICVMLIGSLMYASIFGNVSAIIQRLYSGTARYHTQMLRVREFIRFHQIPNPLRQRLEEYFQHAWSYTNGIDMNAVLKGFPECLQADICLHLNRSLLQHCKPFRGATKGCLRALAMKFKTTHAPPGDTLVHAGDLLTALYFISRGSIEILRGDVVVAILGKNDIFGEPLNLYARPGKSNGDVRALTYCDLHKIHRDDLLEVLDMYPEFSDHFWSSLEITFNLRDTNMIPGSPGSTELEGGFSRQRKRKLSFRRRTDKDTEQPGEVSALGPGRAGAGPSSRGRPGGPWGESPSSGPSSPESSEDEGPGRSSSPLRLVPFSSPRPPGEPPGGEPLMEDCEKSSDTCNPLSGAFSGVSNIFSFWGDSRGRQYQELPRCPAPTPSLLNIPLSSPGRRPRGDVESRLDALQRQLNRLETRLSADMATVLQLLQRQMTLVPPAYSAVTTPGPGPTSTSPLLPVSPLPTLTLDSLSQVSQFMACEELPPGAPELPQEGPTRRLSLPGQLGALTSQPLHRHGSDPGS

[6] = Inhibition of cytochrome P450; assay type: ADME

Row | SMILES | Ratio [1] [M⁻¹ s⁻¹] | Ratio [2] [M⁻¹ s⁻¹] | other results
1 | Cc1onc(NC(=O)N2CCC3(CC2)CC(c2cccc(OC(F)(F)F)c2)C3)c1C | 64 | 34.2 | –
2 | Cc1nnc(NC(=O)N2CCC3(CC2)CC(c2cccc(OC(F)(F)F)c2)C3)o1 | 1530 | 2460 | –
3 | Cc1noc(NC(=O)N2CCC3(CC2)CC(c2cccc(Cl)c2)CO3)c1C (stereo in doubt; form 1) | 2390 | 1560 | –
4 | CCc1cccc(C2CC3(CCN(C(=O)Nc4onc(C)c4C)CC3)C2)c1 | 5670 | 1340 | activity call (active/not active) (Rattus norvegicus): inactive; inhibition [3]: Active; inhibition [4]: Active; inhibition (INH) [5]: Not Active; inhibition (INH) [6]: Not Active
5 | CCn1nnnc1NC(=O)N1CCC2(CC1)CC(c1cccc(OC(F)(F)F)c1)C2 | 6940 | 3420 | –
6 | Cc1noc(NC(=O)N2CCC3(CC2)CC(c2cccc(Cl)c2)C3)c1C | 3940 | 3560 | activity call (active/not active) (Rattus norvegicus): Active; minimal effective dose (Rattus norvegicus): 1 mg/kg; inhibition [3]: Active; inhibition [4]: Active; inhibition (INH) [5]: Not Active; inhibition (INH) [6]: Not Active
7 | Cc1noc(NC(=O)N2CCC3(CC2)CC(c2ccc(C(F)(F)F)cc2)C3)c1C | 245 | 348 | –
8 | COc1ccccc1C1CC2(CCN(C(=O)Nc3onc(C)c3C)CC2)C1 | 2640 | 265 | –
9 | COc1ccc(C2CC3(CCN(C(=O)Nc4onc(C)c4C)CC3)C2)cc1 | 1760 | 585 | –
10 | Cn1nnnc1NC(=O)N1CCC2(CC1)CC(c1cccc(C(F)(F)F)c1)C2 | 12400 | 5750 | activity call (active/not active) (Rattus norvegicus): Active; minimal effective dose (Rattus norvegicus): 1 mg/kg; inhibition [3]: Active; inhibition [4]: Active; inhibition (INH) [5]: Not Active; inhibition (INH) [6]: Not Active
11 | Cn1nnnc1NC(=O)N1CCC2(CC1)CC(c1cccc(C(F)(F)F)c1)CO2 (stereo in doubt; form 1) [listing 1 of 2 here] | 4600 | 2160 | activity call (active/not active) (Rattus norvegicus): Active; inhibition [3]: Active; inhibition [4]: Active
12 | Cc1noc(NC(=O)N2CCC3(CC2)CC(c2ccc(C(F)(F)F)cc2)CO3)c1C (racemic) | 481 | 714 | –
13 | COc1cccc(C2CC3(CCN(C(=O)Nc4onc(C)c4C)CC3)C2)c1 | 2190 | 741 | –
14 | Cn1nnnc1NC(=O)N1CCC2(CC1)CC(c1ccc(F)c(Cl)c1)C2 | 16300 | 5940 | –
15 | Cc1noc(NC(=O)N2CCC3(CC2)CC(c2cccc(C#N)c2)CO3)c1C (racemic) | 243 | 999 | –
16 | Cn1ncnc1NC(=O)N1CCC2(CC1)CC(c1cccc(OC(F)(F)F)c1)C2 | < 10 | – | –
17 | Cc1noc(NC(=O)N2CCC3(CC2)CC(c2cccc(Cl)c2)CO3)c1C (stereo in doubt; form 2) | 2590 | 3830 | –
18 | Cc1noc(NC(=O)N2CCC3(CC2)CC(c2ccc(Cl)c(Cl)c2)CO3)c1C (racemic) | 2430 | 4360 | –
19 | Cc1noc(NC(=O)N2CCC3(CC2)CC(c2ccc(Cl)cc2)C3)c1C | 2030 | 2070 | –
20 | Cn1nnnc1NC(=O)N1CCC2(CC1)CC(c1cccc(OC(F)(F)F)c1)CO2 (configuration not stated) | 7110 | 4560 | activity call (active/not active) (Rattus norvegicus): Active; minimal effective dose (Rattus norvegicus): 0.1 mg/kg; inhibition [3]: Active; inhibition [4]: Active; inhibition (INH) [5]: Not Active; inhibition (INH) [6]: Not Active
21 | Cn1nnnc1NC(=O)N1CCC2(CC1)CC(c1cccc(C(F)(F)F)c1)CO2 (stereo in doubt; form 1) [listing 2 of 2 here] | – | – | minimal effective dose (Rattus norvegicus): 1 mg/kg; inhibition (INH) [5]: Not Active; inhibition (INH) [6]: Not Active
22 | Cc1noc(NC(=O)N2CCC3(CC2)CC(c2cccc(OC(F)(F)F)c2)C3)c1C | 2830 | 3860 | activity call (active/not active) (Rattus norvegicus): Active; minimal effective dose (Rattus norvegicus): 1 mg/kg; inhibition [3]: Active; inhibition [4]: Active; inhibition (INH) [5]: Not Active; inhibition (INH) [6]: Not Active

Row | SMILES | Ratio [1] [M⁻¹ s⁻¹] | Ratio [2] [M⁻¹ s⁻¹] | other results
23 | Cc1noc(NC(=O)N2CCC3(CC2)CC(c2ccc(OC(F)(F)F)cc2)CO3)c1C (racemic) | 162 | 461 | –
24 | Cn1nnnc1NC(=O)N1CCC2(CC1)CC(c1cccc(Cl)c1)CO2 (configuration not stated) | 5600 | 1970 | –
25 | Cn1nnnc1NC(=O)N1CCC2(CC1)CC(c1cccc(C(F)(F)F)c1)CO2 (stereo in doubt; form 2) | 3760 | 2110 | –
26 | Cc1noc(NC(=O)N2CCC3(CC2)CC(c2ccccc2OC(F)(F)F)C3)c1C | 839 | 564 | –
27 | Cc1noc(NC(=O)N2CCC3(CC2)CC(c2ccc(OC(F)(F)F)cc2)C3)c1C | 353 | 229 | –
28 | Cn1nnnc1NC(=O)N1CCC2(CC1)CC(c1cccc(OC(F)(F)F)c1)C2 | 13200 | 4570 | activity call (active/not active) (Rattus norvegicus): Active; minimal effective dose (Rattus norvegicus): 0.1 mg/kg; inhibition [3]: Active; inhibition [4]: Active; inhibition (INH) [5]: Not Active; inhibition (INH) [6]: Not Active
29 | Cc1cc(NC(=O)N2CCC3(CC2)CC(c2cccc(OC(F)(F)F)c2)C3)on1 | 113 | – | –
30 | Cc1noc(NC(=O)N2CCC3(CC2)CC(c2cccc(Cl)c2)CO3)c1C (racemic) | 2040 | 2670 | –
31 | Cc1noc(NC(=O)N2CCC3(CC2)CC(c2cccc(OC(F)(F)F)c2)CO3)c1C (racemic) | 1800 | 3110 | –
32 | Cc1cccc(C2CC3(CCN(C(=O)Nc4onc(C)c4C)CC3)C2)c1 | 2870 | 1620 | –
33 | Cc1noc(NC(=O)N2CCC3(CC2)CC(c2ccc(Cl)c(Cl)c2)C3)c1C | 4550 | 3470 | –
34 | Cc1noc(NC(=O)N2CCC3(CC2)CC(c2ccccc2C(F)(F)F)C3)c1C | 1140 | – | –
35 | Cc1noc(NC(=O)N2CCC3(CC2)CC(c2ccccc2)CO3)c1C (racemic) | 461 | 315 | –
36 | Cn1nnc(NC(=O)N2CCC3(CC2)CC(c2cccc(OC(F)(F)F)c2)C3)n1 | 165 | 152 | –
37 | Cc1noc(NC(=O)N2CCC3(CC2)CC(c2cccc(Oc4ccc(C(F)(F)F)cn4)c2)C3)c1C | – | 9460 | –
38 | Cc1noc(NC(=O)N2CCC3(CC2)CC(c2ccc(C#N)cc2)CO3)c1C (racemic) | 43.2 | 26.1 | –
39 | Cc1noc(NC(=O)N2CCC3(CC2)CC(c2cccc(C(F)(F)F)c2)C3)c1C | 3060 | 3690 | –
40 | CCc1c(C)noc1NC(=O)N1CCC2(CC1)CC(c1cccc(OC(F)(F)F)c1)C2 | 338 | – | –
41 | Cc1noc(NC(=O)N2CCC3(CC2)CC(c2cccc(C(F)(F)F)c2)CO3)c1C (racemic) | 1330 | 2680 | –
42 | Cc1noc(NC(=O)N2CCC3(CC2)CC(c2ccccc2)C3)c1C | 2080 | 679 | –
43 | CCc1noc(NC(=O)N2CCC3(CC2)CC(c2cccc(OC(F)(F)F)c2)C3)c1C | 1650 | 1660 | –
44 | Cc1noc(NC(=O)N2CCC3(CC2)CC(c2ccc(F)c(Cl)c2)CO3)c1C (racemic) | 1580 | 3950 | –
